Reference: ChEMBL document CHEMBL1134728, “Heterocyclic substituted anthralin derivatives as inhibitors of keratinocyte growth and inducers of differentiation” (Bioorg Med Chem Lett, 2001)

Key:
[1] = Deoxyribose degradation measured as hydroxyl radical generation in HaCaT cell at 75 uM expressed as malondialdehyde released; format: functional, Homo sapiens
[2] = Antiproliferative activity against growth of HaCaT cell was determined; format: functional, cell-based; details: Homo sapiens
[3] = Compound was tested for the induction of HaCaT keratinocyte differentiation at 10 uM expressed as the amount of cross-linked protein in cornified envelope assay; format: functional, Homo sapiens
Method in brief: (§1)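 Terminal differentiation of HaCaT keratinocytes measured as insoluble cross-linked protein envelopes, using a modified method; protein in envelope preparations quantified by Bradford. Value is the difference in cross-linked protein per mg protein between treated and vehicle-control cells; means ± SEM of three independent experiments; significance vs vehicle p < 0.05.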

[4] = Compound was tested for the induction of HaCaT keratinocyte differentiation at 5 uM expressed as the amount of cross-linked protein in cornified envelope assay; format: functional, Homo sapiens; method in brief: as §1
[5] = Compound was tested for the induction of HaCaT keratinocyte differentiation at 1 uM expressed as the amount of cross-linked protein in cornified envelope assay; format: functional, Homo sapiens; method in brief: as §1
[6] = Activity of LDH release in HaCaT cells after treatment with 2 uM concentration of the compound; format: functional, Homo sapiens
Method in brief: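 LDH activity (mU) released into the HaCaT culture medium after compound treatment, taken as a marker of plasma membrane integrity and cytotoxicity; compared against vehicle controls; N=3.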

## O=C1c2c(O)cccc2C(C(=O)c2ccccc2)c2cccc(O)c21
[1]
  DD: 2.31 uM mM-1
[2]
  IC50: > 5000 nM

## O=C1c2c(O)cccc2C(C(=O)c2ccsc2)c2cccc(O)c21
[3]
  Amount of cross-linked protein: 3.4 (ug of cross-linked protein) (mg of protein)-1
[1]
  DD: 0.82 uM mM-1
[2]
  IC50: > 5000 nM
[4]
  Amount of cross-linked protein: 0.6 (ug of cross-linked protein) (mg of protein)-1
[5]
  Amount of cross-linked protein: -0.6 (ug of cross-linked protein) (mg of protein)-1

## O=C1c2c(O)cccc2C(C(=O)/C=C/c2cccs2)c2cccc(O)c21
[3]
  Amount of cross-linked protein: 5.6 (ug of cross-linked protein) (mg of protein)-1
[6]
  LDH release: 166 mU
[1]
  DD: 1.13 uM mM-1
[2]
  IC50: 4200 nM
[4]
  Amount of cross-linked protein: 5 (ug of cross-linked protein) (mg of protein)-1
[5]
  Amount of cross-linked protein: 2 (ug of cross-linked protein) (mg of protein)-1

## O=C1c2c(O)cccc2C(C(=O)c2ccc[nH]2)c2cccc(O)c21
[3]
  Amount of cross-linked protein: 6.5 (ug of cross-linked protein) (mg of protein)-1
[6]
  LDH release: 202 MU
[1]
  DD: 1.77 uM mM-1
[2]
  IC50: 600 nM
[4]
  Amount of cross-linked protein: 5.7 (ug of cross-linked protein) (mg of protein)-1
[5]
  Amount of cross-linked protein: 2.3 (ug of cross-linked protein) (mg of protein)-1

## O=C1c2c(O)cccc2C(C(=O)c2cc3ccccc3[nH]2)c2cccc(O)c21
[3]
  Amount of cross-linked protein: 5.7 (ug of cross-linked protein) (mg of protein)-1
[6]
  LDH release: 167 mU
[1]
  DD: 0.17 uM mM-1
[2]
  IC50: 700 nM
[4]
  Amount of cross-linked protein: 4.8 (ug of cross-linked protein) (mg of protein)-1
[5]
  Amount of cross-linked protein: 2 (ug of cross-linked protein) (mg of protein)-1

## O=C1c2c(O)cccc2C(C(=O)c2ccco2)c2cccc(O)c21
[3]
  Amount of cross-linked protein: 5.8 (ug of cross-linked protein) (mg of protein)-1
[6]
  LDH release: 242 mU
[1]
  DD: 0.41 uM mM-1
[2]
  IC50: 1200 nM
[4]
  Amount of cross-linked protein: 3.5 (ug of cross-linked protein) (mg of protein)-1
[5]
  Amount of cross-linked protein: 0.5 (ug of cross-linked protein) (mg of protein)-1

## O=C1c2c(O)cccc2C(C(=O)c2cccs2)c2cccc(O)c21
[3]
  Amount of cross-linked protein: 3.7 (ug of cross-linked protein) (mg of protein)-1
[1]
  DD: 0.65 uM mM-1
[2]
  IC50: > 5000 nM
[4]
  Amount of cross-linked protein: 0.7 (ug of cross-linked protein) (mg of protein)-1
[5]
  Amount of cross-linked protein: -0.9 (ug of cross-linked protein) (mg of protein)-1

## O=C1c2c(O)cccc2C(C(=O)/C=C/c2ccco2)c2cccc(O)c21
[3]
  Amount of cross-linked protein: 1.9 (ug of cross-linked protein) (mg of protein)-1
[6]
  LDH release: 147 mU
[1]
  DD: 1.69 uM mM-1
[2]
  IC50: 1500 nM
[4]
  Amount of cross-linked protein: 0.6 (ug of cross-linked protein) (mg of protein)-1
[5]
  Amount of cross-linked protein: -0.2 (ug of cross-linked protein) (mg of protein)-1

## O=C1c2c(O)cccc2Cc2cccc(O)c21 [ANTHRALIN]
[3]
  Amount of cross-linked protein: 5.8 (ug of cross-linked protein) (mg of protein)-1
[6]
  LDH release: 294 mU
[1]
  DD: 2.89 uM mM-1
[2]
  IC50: 700 nM
[4]
  Amount of cross-linked protein: 4.9 (ug of cross-linked protein) (mg of protein)-1
[5]
  Amount of cross-linked protein: 3.7 (ug of cross-linked protein) (mg of protein)-1

## O=C1c2cccc(O)c2C(=O)c2c(O)cccc21 [DANTHRON]
[3]
  Amount of cross-linked protein: 0 (ug of cross-linked protein) (mg of protein)-1
[4]
  Amount of cross-linked protein: -0.1 (ug of cross-linked protein) (mg of protein)-1
[5]
  Amount of cross-linked protein: 0.6 (ug of cross-linked protein) (mg of protein)-1
